Assay results as given in ChEMBL document CHEMBL1123566, “Synthesis and cardiac electrophysiological activity of 2- and 3-[(substituted phenyl)alkyl]quinuclidines. Structure-activity relationships” (1987).
Where “and” joins values, the source holds several entries; their conditions need not be identical. Identical values can stand only once.

Assays:
Canis familiaris [1] = test: Heart rate was determined by intraduodenal administration of two dosages of 24 mg/kg of compound in anesthetized dogs. Value was reported for experiment 2; type: functional, Canis lupus familiaris
Procedure, shortened: (§1)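 Anesthetized dogs; compound given intraduodenally, generally as two doses, the second a cumulative (high) dose. LV functional refractory period and conduction time measured 15, 30 and 45 min after dosing; heart rate and blood pressure measured during nonpacing intervals. Values are % change from control, given per individual animal. Active if FRP or CT prolonged by ≥12%.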

Canis familiaris [2] = test: Left ventricular refractory period was determined by intraduodenal administration of two doses of 24 mg/kg (high dose) of compound in anesthetized dogs. Value was reported for experiment 2; type: functional, Canis lupus familiaris, Cardiac ventricle
Canis familiaris [3] = test: Heart rate was determined by intraduodenal administration of two dosages of 30 mg/kg of compound in anesthetized dogs. Value was reported for experiment 1; type: functional, Canis lupus familiaris; procedure, shortened: as §1
Canis familiaris [4] = test: Conduction time was determined by intraduodenal administration of two doses of 30 mg/kg (high dose) of compound in anesthetized dogs. Value was reported for experiment 1; type: functional, Canis lupus familiaris; procedure, shortened: as §1
Canis familiaris [5] = organism: Canis familiaris; test: In vitro electrophysiological evaluation in canine cardiac Purkinje fibres reported as percent change Vmax at 10 uM at concentration range of 1-100 uM; Minimal (<10% decrease or increase in V max).; type: functional; details: Canis lupus familiaris, Purkinje fiber
Procedure, shortened: (§2)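 Canine cardiac Purkinje fibres, intracellular microelectrode recording, paced at a basic cycle length of 1 s. APD95 and Vmax read simultaneously. Compound: 10 mM stock in deionized water, diluted into Tyrode's solution, tested over the stated concentration range. Each fibre used once as its own control. Result is % change from control, given at 10 µM or as the maximum with its concentration. M = <10% decrease or an increase in Vmax.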

Canis familiaris [6] = organism: Canis familiaris; test: (§3) In vitro electrophysiological activity in canine cardiac occurred is 10 uM; type: functional, Canis lupus familiaris, Heart
Canis familiaris [7] = test: Heart rate was determined by intraduodenal administration of two dosages of 10 mg/kg of compound in anesthetized dogs. Value was reported for experiment 2; type: functional, Canis lupus familiaris; procedure, shortened: as §1
Canis familiaris [8] = test: Heart rate was determined by intraduodenal administration of two doses of 10 mg/kg (low dose) of compound in anesthetized dogs. Value was reported for experiment 1; type: functional, Canis lupus familiaris; procedure, shortened: as §1
Canis familiaris [9] = organism: Canis familiaris; test: In vitro electrophysiological evaluation in canine cardiac ventricular muscle reported as % change for conduction time(CT) at 10 uM at 0.1-100 uM concentration range; Minimal (<10% decrease or increase in CT).; type: functional, Canis lupus familiaris, Muscle tissue
Canis familiaris [10] = organism: Canis familiaris; test: In vitro electrophysiological activity in canine cardiac occurred is 100 uM; type: functional, Canis lupus familiaris, Heart
Canis familiaris [11] = organism: Canis familiaris; test: as §3; type: functional, Canis lupus familiaris, Heart; remark: listed apart in the source
Canis familiaris [12] = test: Mean arterial blood pressure was determined by intraduodenal administration of two dosages of 24 mg/kg of compound in anesthetized dogs. Value was reported for experiment 2; type: functional, Canis lupus familiaris
Canis familiaris [13] = test: Left ventricular refractory period was determined by intraduodenal administration of two doses of 10 mg/kg (low dose) of compound in anesthetized dogs. Value was reported for experiment 1; type: functional, Canis lupus familiaris, Cardiac ventricle
Canis familiaris [14] = organism: Canis familiaris; test: In vitro electrophysiological evaluation in canine cardiac Purkinje fibres reported as percent change Vmax at 10 uM at concentration range of 1-100 uM.; type: functional; details: Canis lupus familiaris, Purkinje fiber; procedure, shortened: as §2
Canis familiaris [15] = test: Conduction time was determined by intraduodenal administration of two doses of 24 mg/kg (high dose) of compound in anesthetized dogs. Value was reported for experiment 2; type: functional, Canis lupus familiaris; procedure, shortened: as §1
Canis familiaris [16] = test: Mean arterial blood pressure was determined by intraduodenal administration of two dosages of 10 mg/kg of compound in anesthetized dogs. Value was reported for experiment 2; type: functional, Canis lupus familiaris
Procedure, shortened: (§4)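 Anesthetized dogs received two intraduodenal doses, the second cumulative (low dose/high dose). Left ventricular FRP and CT were measured 15, 30 and 45 min after dosing. Heart rate and mean blood pressure were taken during nonpacing intervals. Values are percent change from control. The vehicle was 5% dextrose in water/tragacanth. Activity was defined as ≥12% prolongation of FRP or CT.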

Canis familiaris [17] = organism: Canis familiaris; test: In vitro electrophysiological evaluation in canine cardiac ventricular muscle reported as maximum % change for conduction time(CT) at 0.1-100 uM concentration range; Minimal (<10% decrease or increase in CT).; type: functional, Canis lupus familiaris, Muscle tissue
Procedure, shortened: (§5)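 Canine right ventricle and papillary muscle strips in oxygenated Tyrode's solution, fitted with stimulating and recording electrodes. The extra-stimulus conduction-interval method was adapted for in vitro use. FRP and CT were read from a conduction-interval curve before and after various compound concentrations, and expressed as percent change from control. Compounds were taken from 10 mM deionized-water stock into Tyrode's. Each strip was used once as its own control.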

Canis familiaris [18] = organism: Canis familiaris; test: In vitro electrophysiological evaluation in canine cardiac Purkinje fibres reported as maximum percent change Vmax concentration range of 1-100 uM; Minimal (<10% decrease or increase in V max).; type: functional; details: Canis lupus familiaris; Purkinje fiber; procedure, shortened: as §2
Canis familiaris [19] = organism: Canis familiaris; test: In vitro electrophysiological evaluation in canine cardiac occurred is 100 uM; type: functional; details: Canis lupus familiaris; Heart
Canis familiaris [20] = test: Conduction time was determined by intraduodenal administration of two doses of 10 mg/kg (low dose) of compound in anesthetized dogs. Value was reported for experiment 2; type: functional, Canis lupus familiaris; procedure, shortened: as §1
Canis familiaris [21] = organism: Canis familiaris; test: In vitro electrophysiological evaluation in canine cardiac ventricular muscle reported as % change for the functional refractory period (FRP) at 10 uM at concentration range of 0.1-100 uM; design: species or system Canis lupus familiaris, Muscle tissue; procedure, shortened: as §5
Canis familiaris [22] = organism: Canis familiaris; test: In vitro electrophysiological evaluation in canine cardiac Purkinje fibres reported as % change for action potential duration at 1-100 uM concentration range; type: functional, Canis lupus familiaris, Purkinje fiber; procedure, shortened: as §2
Canis familiaris [23] = test: Mean arterial blood pressure was determined by intraduodenal administration of two dosages of 10 mg/kg of compound in anesthetized dogs. Value was reported for experiment 1; type: functional, Canis lupus familiaris; procedure, shortened: as §4
Canis familiaris [24] = test: Left ventricular refractory period was determined by intraduodenal administration two doses of 30 mg/kg (high dose) of compound in anesthetized dogs. Value was reported for experiment 1; type: functional, Canis lupus familiaris, Cardiac ventricle
Canis familiaris [25] = organism: Canis familiaris; test: In vitro electrophysiological evaluation in canine cardiac Purkinje fibres reported as % change for action potential duration at a concentration of 10 uM; type: functional, Canis lupus familiaris, Purkinje fiber; procedure, shortened: as §2
Canis familiaris [26] = test: Conduction time was determined by intraduodenal administration of two doses of 10 mg/kg (low dose) of compound in anesthetized dogs. Value was reported for experiment 1; type: functional, Canis lupus familiaris; procedure, shortened: as §1
Canis familiaris [27] = organism: Canis familiaris; test: In vitro electrophysiological evaluation in canine cardiac ventricular muscle reported as maximum % change for functional refractory period (FRP) at 0.1-100 uM concentration range; concentration at which it occurred is 100 uM.; design: species or system Canis lupus familiaris, Muscle tissue; procedure, shortened: as §5
Canis familiaris [28] = test: Left ventricular refractory period was determined by intraduodenal administration of two doses of 10 mg/kg (low dose) of compound in anesthetized dogs. Value was reported for experiment 2; type: functional, Canis lupus familiaris, Cardiac ventricle
Canis familiaris [29] = test: Mean arterial blood pressure was determined by intraduodenal administration of two dosages of 30 mg/kg of compound in anesthetized dogs. Value was reported for experiment 1; type: functional, Canis lupus familiaris; procedure, shortened: as §4

Q: Which results are given for `Cl.O=C(CCC1C(=O)C2CCN1CC2)c1ccc([N+](=O)[O-])cc1` (centres undefined)?
A: HR (Canis familiaris [1]): -40%; LV FRP (Canis familiaris [2]): 19%; HR (Canis familiaris [3]): -31%; CT (Canis familiaris [4]): 2%; Vmax (Canis familiaris [5]): < 10%; APD95 (Canis familiaris [6]): 36% and 25%; HR (Canis familiaris [7]): -35%; HR (Canis familiaris [8]): -23%; CT (Canis familiaris [9]): <10%; APD95 (Canis familiaris [10]): 13% and -10%; APD95 (Canis familiaris [11]): 53%; Mean blood pressure (Canis familiaris [12]): -1%; LV FRP (Canis familiaris [13]): 14%; Vmax (Canis familiaris [14]): -17%; CT (Canis familiaris [15]): 11%; Mean blood pressure (Canis familiaris [16]): -10%; CT (Canis familiaris [17]): <10%; Vmax (Canis familiaris [18]): < 10%; Vmax (Canis familiaris [19]): -23%; CT (Canis familiaris [20]): 6%; FRP (Canis familiaris [21]): 15% and 17%; APD95 (Canis familiaris [22]): 53% and 25%; Mean blood pressure (Canis familiaris [23]): -11%; LV FRP (Canis familiaris [24]): 15%; APD95 (Canis familiaris [25]): 36%; CT (Canis familiaris [26]): -1%; FRP (Canis familiaris [27]): 25% and 22%; LV FRP (Canis familiaris [28]): 16%; Mean blood pressure (Canis familiaris [29]): -21%
